Compound activity deposited in PubChem by several laboratories.
TCR-CD3 inh: human TCR-CD3 binding inhibition; inhibition, % at 9.4 µM; TAMRA-labeled TCR probe fluorescence, biochemical; actives 0.37% (n = 360,000); in the data active means inhibition above about 19%;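 further: recombinant mutant TCR 2C K166C tagged with TAMRA read by polarization; 0% = receptor in buffer alone and 100% = receptor with positive control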
MLLE-PAM2 inh: blocks PAM2 peptide binding to the PABP1 MLLE domain; GST-MLLE / FITC-PAM2 fluorescence polarization; inhibition, % at 20 µM; actives 0.36% (n = 360,000); AID 588489; in the data active means inhibition above about 35%, passing the limit was not always enough;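 further: plate controls were DMSO wells with GST-MLLE for no effect and wells lacking GST-MLLE protein for full effect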
RBBP9 inhibitor: human RBBP9 hydrolase inhibition; recombinant RBBP9, FP-Rh probe fluorescence polarization; AID 1515; actives 0.2% (n = 220,000); O75884; inhibition, % at 7.94 µM;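 active means inhibition above the campaign mean of all tested compounds plus 3 SD, cut at about 14% in these data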;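 further: plate controls were DMSO wells with RBBP9 for no effect and wells lacking RBBP9 protein for full effect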
Target sequence (O75884 whole entry, looked up): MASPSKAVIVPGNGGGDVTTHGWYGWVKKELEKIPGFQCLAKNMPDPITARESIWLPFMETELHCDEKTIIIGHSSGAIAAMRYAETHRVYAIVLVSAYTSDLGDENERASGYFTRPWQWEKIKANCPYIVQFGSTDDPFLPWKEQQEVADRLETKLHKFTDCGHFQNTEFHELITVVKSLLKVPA
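Measured by: FP readout at 525/598 nm; material: recombinant human RBBP9; also added: Serine-hydrolase probe FP-Rh, 375 nM pre-mixing; medium: Tris buffer pH 8.0, NaCl, Pluronic; replication: one well per compound; doses: one concentration, 7.94 µM nominal, 0.794% DMSO; timing: preincubation 30 min plus labeling 45 min at 25 °C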
eIF4H inh: inhibitors of RNA binding by human eIF4H; Q15056; inhibition, % at 35 µM; actives 0.94% (n = 290,000); eIF4H fluorescence polarization binding assay;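 further: calls also rest on retests at 20 µM and on dose response follow-up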
PABP FP inh: PABP-poly(A) binding inhibition; P11940; PABP-poly(A) RNA binding, fluorescence polarization; calls only at 35 µM; actives 1% (n = 290,000); AID 2014;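 further: calls also rest on retests at 20 µM and on dose response follow-up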
* marks the source's active call; other numbers are inactive results; i = inactive; u = inconclusive; x = not tested or not shown; + = active, no number. Hits are enriched below; roughly 1.6% of the tested compounds scored in any of these assays. Unless noted, how the calls were made is not given here.

SMILES | TCR-CD3 inh | MLLE-PAM2 inh | RBBP9 inhibitor | eIF4H inh | PABP FP inh
CC(C)Cc1nc2oc3c(=O)[nH]cnc3c2c2c1CCCC2 | 3 | 1 | 2 | 1 | i
Cc1cccc2nc(-c3ccccc3)c(-c3ccc(CN4CCC(n5cc(-c6ccccc6)[nH]c5=O)CC4)cc3)nc12 | 6 | x | x | x | x
COc1nccnc1NS(=O)(=O)c1ccc(NC(=S)NC(=O)c2cccc(F)c2)cc1 | 4 | 29 | 1 | -10 | i
Cc1ccc(OCC(=O)N2CCN(C(=O)c3cccs3)CC2)cc1 | 7 | 3 | 2 | + | +
O=C(NC(=S)Nc1ccccc1Cl)C1CC1 | -5 | 41* | x | 2 | i
Nc1nc(=S)c2ncn([C@@H]3O[C@H](CO)[C@@H](O)[C@H]3O)c2[nH]1 | 5 | 38 | x | x | x
Nc1nc2n(n1)C(=O)CC(c1ccccc1[N+](=O)[O-])N2 (stereo not given) | -2 | -5 | 3 | 0 | i
COc1ccc(Cl)cc1CN1CCN(c2nc(C)cc(C)c2C#N)CC1 | 5 | 2 | -4 | 46* | +
Cc1cc(C)n(CCCO)c(=O)c1C#N | 5 | -4 | 1 | -2 | i
O=C(NCc1ccc(F)cc1)c1c2c(nc3ccccc13)CCC2 | 9 | -25 | 7 | 71* | i
Cc1cccc(C)c1NC(=O)CSc1nnc(-c2ccco2)c(-c2ccco2)n1 | x | 30 | 7 | 100* | +
CC(C)(C)OC(=O)CN1C(=O)NC(Cc2c[nH]c3ccccc23)C1=O (stereo not given) | 10 | -4 | x | -5 | i
O=C(NCc1ccco1)c1ccc(S(=O)(=O)N2CCOCC2)cc1 | 3 | 27 | -8 | 79* | +
O=C(O)c1ccc2[nH]c3c(c2c1)CSCC3 | x | 33 | -12 | 56* | i
N#Cc1ccsc1NC(=O)c1cccc(-n2cnnn2)c1 | -12 | -83 | x | 67 | +
O=C(Nc1ccc2nc3ccccc3nc2c1)c1ccc(Br)cc1 | -2 | -8 | -6 | 16 | i
Cc1ccc(OCC(=O)N2CCN(C(=O)c3ccco3)CC2)cc1 | 0 | -4 | -10 | -2 | i
Nc1ccc(-c2nc3ccccc3o2)cc1 | -9 | -17 | x | 50 | +
CCC1=NN2C(=N)/C(=C/c3c(C)nn(-c4ccccc4)c3Cl)C(=O)N=C2S1 | 0 | 3 | -7 | 74* | +
O=c1ccc2cc(S(=O)(=O)N3CCN(c4ccccc4)CC3)ccc2[nH]1 | -4 | -10 | x | -2 | i
CC(Cc1ccccc1)NC(=S)CN1CCCC1=S (stereo not given) | 1 | 24 | -1 | 53* | i
O=C(NC(=S)Nc1ccc(C(=O)N2CCOCC2)cc1)c1ccc([N+](=O)[O-])cc1 | 7 | 44* | -4 | 0 | i
O=C1/C(=C\c2ccc(O)c(O)c2)C(c2ccccc2)=NN1c1ccccc1 | 4 | -34 | 8 | 90 | +
Cc1ccccc1NC(=O)CSc1nnc(C)c(=O)[nH]1 | 8 | 43* | 1 | -5 | i
C=CCN1[C@@H](C)[C@H](c2ccccc2)Oc2cccc(NCC(C)C)c2S1(=O)=O | 2 | x | x | x | x
SMILES | TCR-CD3 inh | MLLE-PAM2 inh | RBBP9 inhibitor | eIF4H inh | PABP FP inh
O=C(NC1CCC(O)CC1)c1cc(-c2ccco2)nc2ccccc12 (stereo not given) | 9 | 10 | 0 | 85* | +
Cc1c2cnn(CC(=O)Nc3c(F)c(F)cc(F)c3F)c(=O)c2c(C)n1Cc1ccccc1F | 11 | -11 | -20 | 95* | +
O=C1NC(=S)S/C1=C\c1ccc(SCc2ccccc2)o1 | 4 | -30 | 0 | 80* | +
C/C(=N\NC(=O)CSCc1ccc(Cl)cc1)c1ccc2c(c1)OCCO2 | -5 | 2 | 2 | -4 | i
C[C@H]1[C@@H](c2ccccc2)Oc2ccc(Cl)cc2S(=O)(=O)N1Cc1ccc(Cl)cc1 | -5 | x | x | x | x
Oc1ccc(Br)cc1C=Nc1cccn2cc(-c3ccccc3)nc12 | -3 | 40* | -11 | -8 | i
CN1NC(c2ccccc2)NN(C)C1=O | -12 | 4 | x | x | x
Cc1cccc(OC(=O)CN2C(=O)C3C4CCC(C4)C3C2=O)c1C (stereo not given) | 3 | 8 | -4 | -3 | i
COc1cc(CNC(C)c2ccccc2)cc(Br)c1OCc1ccccc1 (stereo not given) | 5 | 7 | x | 1 | i
N#CC(=C=[N-])c1nc2ccccc2nc1-[n+]1cccc(NC(=O)c2cccs2)c1 | -4 | -8 | 0 | 54* | +
O=C(COc1ncnc2scc(-c3ccc(F)cc3)c12)NCc1ccco1 | 5 | -18 | -2 | -6 | i
Cc1ccc(NC(=O)CN2C(=O)S/C(=C\c3cccn3-c3cccc(C(=O)O)c3)C2=O)c(C)c1 | x | 7 | -9 | 91* | +
CCC1=C/C(=C/N(C)c2ccccc2)C(=O)S1 | -3 | 31 | 0 | 53* | +
C[C@@H]1CCC2[C@](C)(CO)[C@@H](O)CC[C@]2(C)[C@@]12CCC(CO)(CCO)O2 (stereo not given in full) | -6 | -6 | x | -9 | i
Nc1ccc2c(O)cc(S(=O)(=O)O)cc2c1 | 14 | 49* | x | x | x
CN1N=C(N)c2cn(C3OC(COP(=O)(O)O)C(O)C3O)c3ncnc1c23 (stereo not given) | 7 | 51* | x | x | x
CCCCCCCCN1C(=O)[C@@H](CC(=O)NCCCN2CCCC2=O)C[C@@]2(C(=O)OC)C1=C[C@H](C1CCCC1)O[C@@H]2C | -2 | x | x | x | x
C=CCOC(=O)C(C#N)c1nc2ccccc2nc1N1CCN(Cc2ccc3c(c2)OCO3)CC1 (stereo not given) | -5 | -10 | -2 | 69* | +
O=C(c1cccc(Br)c1)N1CCCc2ccccc21 | 1 | 2 | x | 4 | i
COc1ccc(OC(=O)CN2C(=O)C3C4CCC(C4)C3C2=O)cc1 (stereo not given) | 2 | -3 | 4 | 64 | +
Nc1[nH]c(C(=O)c2ccc(Br)cc2)c(-c2cccc3ccccc23)c1C(=O)NCCc1c[nH]c2ccccc12 | -4 | x | x | x | x
Cc1ccc(C(=O)NC(=S)Nc2ccc(Oc3ccc(Cl)cc3)cc2)cc1 | 7 | 29 | -9 | -10 | i
O=C(O)CCn1c(-c2ccccn2)nc2ccccc21 | -3 | -4 | x | 91* | i
CC(C)c1ccc(NS(=O)(=O)c2ccc(-n3cccn3)cc2)cc1 | 9 | 15 | x | 88* | +
COc1cc2c(cc1OC)[C@@H](NC(=O)c1ccncc1)[C@H](C)[C@H]2c1ccccc1 | -5 | x | x | x | x
